Test results published in ChEMBL document CHEMBL2434915, “2-(2-Hydrazinyl)thiazole derivatives: design, synthesis and in vitro antimycobacterial studies” (Eur J Med Chem, 2013).
Converted amounts (≈) assume the structure as drawn.

test system: Mycobacterium tuberculosis; assay: Antimycobacterial activity against Mycobacterium tuberculosis H37Rv after 5 days by broth microdilution method; format: functional; conditions: 120 h
Method in brief: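 Twofold DMSO dilutions (final 100 to 0.19, units as printed unclear) in Middlebrook 7H9 with 0.2% glycerol, 0.05% Tween 80 and 10% ADC; inoculum 3-7 x 10⁵ CFU/ml; 37°C for 5 days. Resazurin/Tween 80 then added, 24 h more at 37°C; A575/A610 read. MIC = lowest concentration giving 80% inhibition versus medium-only (100%) and drug-free culture (0%) controls; isoniazid reference.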

Row | SMILES | MIC [µM]
1 | CCOC(=O)c1sc(N/N=C(\C)c2cccnc2)nc1C | > 200
2 | CCOC(=O)c1sc(N/N=C/c2ccccc2[N+](=O)[O-])nc1C | > 200
3 | NNC(=O)c1ccncc1 [ISONIAZID] | 0.45 (≈ 0.0617 µg/mL)
4 | CC(=O)c1sc(N/N=C(\C)c2cccs2)nc1C | 200 (≈ 55.9 µg/mL)
5 | CCOC(=O)c1sc(N/N=C/c2cccc(O)c2)nc1C | > 200
6 | CCOC(=O)c1sc(N/N=C(\C)c2ccccc2)nc1C | > 200
7 | CCOC(=O)c1sc(N/N=C(\C)c2ccccn2)nc1C | 12.5 (≈ 3.8 µg/mL)
8 | CCOC(=O)c1sc(N/N=C/c2ccc(Cl)cc2Cl)nc1C | > 200
9 | CCOC(=O)c1sc(N/N=C/c2ccccc2Cl)nc1C | > 200
10 | CCOC(=O)c1sc(N/N=C/c2ccccc2)nc1C | > 200
11 | CCOC(=O)c1sc(N/N=C/c2c[nH]c3ccccc23)nc1C | 200 (≈ 65.7 µg/mL)
12 | CCOC(=O)c1sc(N/N=C/c2ccc([N+](=O)[O-])cc2)nc1C | 200 (≈ 66.9 µg/mL)
13 | CC(=O)c1sc(N/N=C/c2c[nH]c3ccccc23)nc1C | > 200
14 | CCOC(=O)c1sc(N/N=C/c2cccc(Br)c2)nc1C | > 200
15 | CCOC(=O)c1sc(N/N=C/c2ccc(OC)cc2)nc1C | > 200
16 | CCOC(=O)c1sc(N/N=C/c2ccc(N(C)C)cc2)nc1C | 200 (≈ 66.5 µg/mL)
17 | CCOC(=O)c1sc(N/N=C/c2ccc3c(c2)OCO3)nc1C | > 200
18 | CCOC(=O)c1sc(N/N=C/c2ccc(OC)c(OC)c2)nc1C | > 200
19 | CCOC(=O)c1sc(N/N=C(\C)c2cccs2)nc1C | 100 (≈ 30.9 µg/mL)

Row | SMILES | MIC [µM]
20 | CC(=O)c1sc(N/N=C(\C)c2ccccn2)nc1C | 100 (≈ 27.4 µg/mL)
21 | COc1cc(/C=N/Nc2nc(C)c(C(C)=O)s2)cc(OC)c1OC | > 200
22 | CCOC(=O)Cc1csc(N/N=C(\C)c2ccccn2)n1 | 200 (≈ 60.9 µg/mL)
23 | CCOC(=O)c1sc(N/N=C(\C)c2cccc(Cl)c2)nc1C | > 200
24 | CCOC(=O)Cc1csc(N/N=C(\C)c2cccnc2)n1 | 200 (≈ 60.9 µg/mL)
25 | CCOC(=O)c1sc(N/N=C/c2ccccc2O)nc1C | 25 (≈ 7.63 µg/mL)
26 | CCOC(=O)c1sc(N/N=C(\C)c2ccncc2)nc1C | 200 (≈ 60.9 µg/mL)
27 | CCOC(=O)c1sc(N/N=C(\C)c2ccc(F)cc2)nc1C | 200 (≈ 64.3 µg/mL)
28 | CCOC(=O)c1sc(N/N=C/c2ccc(O)c(OC)c2)nc1C | > 200
29 | CC(=O)c1sc(N/N=C/c2ccc(Cl)cc2Cl)nc1C | > 200
30 | CC(=O)c1sc(N/N=C/c2ccco2)nc1C | 200 (≈ 49.9 µg/mL)
31 | CC(=O)c1sc(N/N=C/c2cccc3c2OCO3)nc1C | > 200
32 | CCOC(=O)c1sc(N/N=C/c2ccc(O)c(OCC)c2)nc1C | > 200
33 | CCOC(=O)c1sc(N/N=C/c2ccco2)nc1C | 200 (≈ 55.9 µg/mL)
34 | CCOC(=O)c1sc(N/N=C/c2ccc(C)cc2)nc1C | > 200
35 | CCOC(=O)c1sc(N/N=C/c2ccc(O)cc2)nc1C | > 200
36 | CCOC(=O)c1sc(N/N=C/c2cc(OC)c(OC)c(OC)c2)nc1C | > 200
37 | CCOC(=O)c1sc(N/N=C/c2ccc(Cl)cc2)nc1C | > 200
38 | CCOC(=O)c1sc(N/N=C/c2ccc(OC)c(O)c2)nc1C | > 200

test system: A549; assay: Cytotoxicity against human A549 cells after 48 hrs by MTT assay; format: cell-based; conditions: not given
Method in brief: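 A549 human lung carcinoma type II epithelial cells kept in RPMI-1640 with 5% FBS, penicillin/streptomycin and 2 mM L-glutamine at 37 °C, 5% CO2. Seeded at 3 × 10³ cells/well and left overnight. Exposed to compounds at various concentrations for 48 h. After a PBS wash, MTT (5 mg/ml) was added for 4 h at 37 °C. Formazan dissolved in DMSO, read at 540 nm. IC50 from survival plots; mean ±SE, n=5.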

Row | SMILES | IC50 [µg/mL]
39 | CCOC(=O)c1sc(N/N=C(\C)c2ccccc2)nc1C | 150 (≈ 494 µM)
40 | CCOC(=O)c1sc(N/N=C(\C)c2ccccn2)nc1C | 140 (≈ 460 µM)
41 | CC(=O)c1sc(N/N=C(\C)c2ccccn2)nc1C | 50 (≈ 182 µM)
42 | CCOC(=O)Cc1csc(N/N=C(\C)c2ccccn2)n1 | 200 (≈ 657 µM)
